# CCR6 antag: antagonists of human CCR6 receptor; inhibition, % at 20 µM; CHO-K1 CCR6 PathHunter beta-arrestin, luminescence, CCL20-stimulated; 340,000 tested, 0.49% active; P51684; AID 493098;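 active = compounds whose inhibition of the agonist-driven luminescence signal at 20 µM reaches about 50%, limit read from the data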;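 note: cells stimulated with CCL20 at 14 nM final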
# CXCR6 block: inhibitors of human CXCR6 receptor. O00574. inhibition, % at 20 µM. CHO-K1 PathHunter CXCR6 beta-arrestin, luminescence. AID 602244. 360,000 tested, 0.36% active; in the data active = inhibition above about 34%, passing the limit was not always enough;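 note: antagonist mode with CXCL16 agonist at 10 nM final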
# EBI2 block: antagonists of human EBI2 receptor. inhibition, % at 5 µM. 360,000 tested, 0.81% active. EBI2 beta-arrestin recruitment, luminescence, 7a,25-OHC stimulated. AID 651636; in the data active = inhibition above about 38%;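 note: enzyme fragment complementation signal reports receptor beta-arrestin coupling in cells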
# Target sequence (P32249 whole entry, looked up, the tested form may be a part): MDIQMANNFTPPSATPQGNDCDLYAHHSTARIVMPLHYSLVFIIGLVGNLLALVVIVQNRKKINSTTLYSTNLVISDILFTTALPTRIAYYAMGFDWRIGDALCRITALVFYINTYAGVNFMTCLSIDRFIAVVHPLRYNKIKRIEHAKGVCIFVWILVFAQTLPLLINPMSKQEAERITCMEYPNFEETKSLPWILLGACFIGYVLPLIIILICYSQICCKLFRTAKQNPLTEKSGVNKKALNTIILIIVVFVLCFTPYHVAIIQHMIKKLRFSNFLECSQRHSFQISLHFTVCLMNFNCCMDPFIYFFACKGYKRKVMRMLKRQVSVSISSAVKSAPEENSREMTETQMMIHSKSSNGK
# APJ ag: APJ receptor agonism; 330,000 tested, 0.11% active; CHO-K1 APJ PathHunter beta-arrestin, luminescence; 0% DMSO wells, 100% apelin; AID 2520; P35414; activation, % at 20 µM;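 active = activation more than six SD over the plate average, tested at 20 µM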
#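 Material: CHO-K1 APJ beta-arrestin complementation cell line; Input: cell density 1000 per well; Incubation: compound stimulation 90 min at 25 °C, detection 60 min; Signal: luminescence from split beta-galactosidase complementation, Galacton Star/Emerald II substrate; Controls: DMSO-only wells as negative, 10 nM Apelin-13 as positive control.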
# HTR2A ag: agonists of mouse serotonin 5-HT2A receptor (HTR2A); activation, % at 7.6 µM; 360,000 tested, 0.66% active; P35363; AID 624169; CHO-K1 mHTR2A beta-arrestin complementation, luminescence; percent of 30 µM serotonin response;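 active = activation above a run cutoff, the mean activation of all tested compounds plus 3 SD, cut at about 14% in these data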
# APJ antagonist: blocks the human apelin receptor APJ; inhibition, % at 20 µM; 330,000 tested, 0.32% active; CHO-K1 APJ beta-arrestin complementation, luminescence; P35414;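 active = inhibition above about 40% at 20 µM, limit read from the data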;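 note: cells challenged with 10 nM apelin-13 agonist together with compound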
# CXCR6 antag conf: confirmation of human CXCR6 receptor antagonists. shares compounds with CXCR6 block. CHO-K1 CXCR6 PathHunter beta-arrestin, luminescence. inhibition, % at 20 µM. 700 tested, 65% active;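 active = mean inhibition over four retests above 40%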;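 note: receptor stimulated with 10 nM CXCL16 agonist; beta-galactosidase fragment complementation upon beta-arrestin recruitment to receptor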
# MOR ag counter: OPRM1 agonism in mouse HTR2A counterscreen; shares compounds with HTR2A ag; U2OS OPRM1 beta-arrestin PathHunter, luminescence; DMSO 0%, DAMGO 9.3 µM 100%; activation, % at 9.3 µM; 2,300 tested, 5.3% active; AID 624380;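 active = mean activation above the mean of DMSO-only wells plus 3 SD, cut at about 0.5% in these data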
# m5-HT2A ag conf: confirmation of mouse HTR2A serotonin receptor agonists. shares compounds with HTR2A ag. CHO-K1 PathHunter beta-arrestin recruitment, luminescence; DMSO 0%, 30 µM serotonin 100%. activation, % at 7.6 µM. 2,300 tested, 19% active. AID 624381;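 active = mean activation across triplicates above the hit threshold derived in the original primary screen, cut at about 15% in these data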
# EBI2 antag conf: EBI2 (human) antagonism, single concentration confirmation; shares compounds with EBI2 block; EBI2 beta-arrestin luminescence, 7a,25-OHC antagonism; inhibition, % at 5 µM; 2,400 tested, 29% active; AID 651997;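 active = inhibition of at least 50%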
# EBI2 agonist: activates EBI2, counter-screen for EBI2 antagonists; activation, % at 5 µM; 2,400 tested, under 10 active; shares compounds with EBI2 block; EBI2-expressing cells, agonist mode, luminescence, 60 min; 0% vehicle, 100% 7α,25-dihydroxycholesterol control;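 active = activation of at least 50%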
# bGal cs: inhibits E. coli beta-galactosidase, counter-screen for EBI2 antagonists; shares compounds with EBI2 block; 2,400 tested, 1% active; inhibition, % at 5 µM; purified beta-galactosidase, luminescent Galacton Star, 15 min;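 active = replicate-average signal at least 3 plate SD below neutral wells, shown as high inhibition, flagging enzyme-inhibiting false positives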;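 note: higher means stronger loss of beta-gal luminescence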
# A number is an active result; i = inactive; nt = no result shown. Rows were chosen to be rich in hits. Some 2.1% of all compounds tested hit in one or more screens of this group.
SMILES,CCR6 antag,CXCR6 block,EBI2 block,APJ ag,HTR2A ag,APJ antagonist,CXCR6 antag conf,others
Cc1c(C(=O)N2CCN(CCc3ccccc3)CC2)oc2ccccc12,i,i,i,i,i,i,nt,
COc1cc(/C=N/Nc2ccccn2)ccc1OCC(C)C,i,i,i,i,i,i,nt,
O=C(NN1C(=O)c2ccccc2NC1c1cccnc1)c1ccc([N+](=O)[O-])cc1 (stereo not given),i,i,i,i,i,i,nt,
CCN(CC)S(=O)(=O)c1cccc(-c2nnc(SCCOc3ccccc3)o2)c1,i,i,i,i,i,i,nt,
COc1ccc(CCNC(=O)Cn2cnc3sc(C)c(-c4ccc(F)cc4)c3c2=O)cc1OC,i,i,i,i,i,i,nt,
N#Cc1ccccc1C[C@H](N)C(=O)NC[C@H]1O[C@@H](n2ccc(N)nc2=O)[C@H](O)[C@@H]1O,nt,i,i,nt,29,nt,nt,MOR ag counter=i;m5-HT2A ag conf=i
Cc1cccc(C)c1-n1nnnc1C(C1CC1)N1CCN(C/C=C/c2ccccc2)CC1 (stereo not given),nt,i,44,nt,30,nt,nt,MOR ag counter=i;m5-HT2A ag conf=57;EBI2 antag conf=i;EBI2 agonist=i;bGal cs=i
CCCN1C(=O)CC(Sc2ncccc2C(=O)O)C1=O (stereo not given),i,i,i,i,i,i,nt,
Cc1ccc(C(=O)Nc2cccc(C(F)(F)F)c2)cc1NC(=O)c1c[nH]c2cc(C(F)(F)F)ccc2c1=O,i,i,i,i,i,i,nt,
C=CCNc1sc(C(=O)c2ccc(C)cc2)c(N)c1C#N,i,55,i,i,i,i,i,
CS(=O)(=O)c1ccc(C(=O)OCC(=O)N2CCN(CCC3CCCCC3)CC2)cc1[N+](=O)[O-],nt,54,48,nt,i,nt,71,EBI2 antag conf=54;EBI2 agonist=i;bGal cs=i
COc1ccc2c(c1)OC(=O)CC2c1ccccc1OC (stereo not given),i,i,i,nt,16,nt,nt,MOR ag counter=i;m5-HT2A ag conf=i
CCC1NC(=O)c2cc3ccccc3cc2-n2c1nc1cc(C)cc(C)c1c2=O (stereo not given),nt,60,86,nt,i,nt,i,EBI2 antag conf=69;EBI2 agonist=i;bGal cs=i
Cc1cc(C(=O)NNC(=O)c2ccccc2F)c2ccccc2n1,i,i,i,i,i,i,nt,
CCN(C(=O)CN1C(=O)NC2(CCc3ccccc32)C1=O)C1CCS(=O)(=O)C1 (stereo not given),i,i,i,i,i,i,nt,
Cc1ccc(F)cc1CNC(=O)C1CCC(=O)N(C2CC2)C1 (stereo not given),i,38,i,i,i,i,i,
COc1ccc(S(=O)(=O)Nc2ccccn2)cc1,i,i,i,i,i,i,nt,
CCc1ccccc1OCC(=O)Nc1nc(-c2cccnc2)cs1,75.9,51.3,i,i,i,i,64.1,
CC(=O)Nc1ccc(NC(=O)c2nc(S(=O)(=O)Cc3ccccc3)ncc2Cl)cc1,i,i,i,i,i,i,nt,
CS(=O)(=O)CCC(C(=O)OCc1ccc(Cl)cc1)N1C(=O)c2ccccc2C1=O (stereo not given),i,i,i,i,17,i,nt,MOR ag counter=i;m5-HT2A ag conf=i
OC[C@@H]1CN(Cc2ccco2)C[C@H](n2cnc3c(NC4CCC4)ncnc32)O1,nt,i,i,nt,i,nt,nt,
O=C1NC[C@H](c2ccccc2)OC(=O)[C@@H](Cc2ccc(F)cc2)CC/C=C/C[C@@H]1CC(=O)N(CCO)Cc1ccccc1,62,55,i,nt,i,nt,45,
Cc1ccccc1C(=O)NNC(=O)CSc1nnc(C)n1-c1ccccc1,i,i,i,i,i,i,nt,
